Assay results gathered from unrelated publications.
Lines come from different studies, so protocols differ.
CNR1: Cannabinoid receptor 1 (CNR1, Homo sapiens, UniProt P21554)
Oprm1: Mu-type opioid receptor (Oprm1, Mus musculus, UniProt P42866)

SMILES | target | assay | setting | measurement | result
CC[C@H](C)[C@H](NC(=O)[C@H](CCC(=O)O)NC(=O)[C@H](C)NC(=O)[C@H](CCCCN)NC(=O)[C@H](CC(C)C)NC(=O)[C@@H](NC(=O)[C@H](CCC(=O)O)NC(=O)[C@@H](NC(=O)[C@H](CCC(=O)O)NC(=O)[C@H](CC(=O)O)NC(=O)[C@H](C)NC(=O)[C@@H](NC(=O)[C@@H](NC(=O)[C@H](C)NC(=O)[C@H](C)NC(=O)CCNC(=O)[C@@H](N)CCCCNC(=O)CCCC[C@@H]1SC[C@@H]2NC(=O)N[C@@H]21)C(C)C)[C@@H](C)O)[C@@H](C)O)C(C)C)C(=O)N[C@@H](CO)C(=O)N[C@@H](CCCCN)C(=O)N[C@@H](C)C(=O)N[C@H](C(=O)N[C@@H](CCCCN)C(=O)N[C@@H](CCC(N)=O)C(=O)N[C@H](C(=O)N[C@@H](CCC(N)=O)C(=O)N[C@@H](CCC(=O)O)C(=O)N[C@@H](CCC(=O)O)C(=O)N[C@@H](CC(=O)O)C(=O)N1CCC[C@H]1C(=O)N[C@@H](CC(N)=O)C(N)=O)C(C)C)C(C)C | Myc proto-oncogene protein (MYC, Homo sapiens, UniProt P01106) | binding, BLI |  | Kd | 4600 nM
CCCCCn1nc(C(=O)NC(C)(C)c2cccc(C(N)=O)c2)c2ccccc21 | CNR1 | ligand displacement, radioligand | cell membranes | Ki | 250 nM
CCCCC/C=C\C/C=C\C/C=C\Cc1ccccc1CCCC(=O)N[C@H](C)CO | CNR1 | β-arrestin recruitment, agonist |  | EC50 | 607 nM
COc1cc2c3c(c1OC)-c1c(OC)ccc(Cl)c1CC3N(C)CC2 (racemic) | 5-hydroxytryptamine receptor 2A (HTR2A, Homo sapiens, UniProt P28223) | cell-free assay, radioligand |  | Ki | 893 nM
CC(C)[C@H](CN1CCc2ccccc2C1)NC(=O)c1cccc(-c2cccc(O)c2)c1 | Oprm1 | ligand displacement, radioligand |  | Ki | 3100 nM
CCCCC/C=C\[C@H](C)/C=C\C/C=C\Cc1ccccc1CCCC(=O)N[C@H](C)CO | CNR1 | cAMP, agonist |  | EC50 | 1610 nM
O=C(O)C(F)(F)OC(F)(F)C(F)(F)OC(F)(F)C(F)(F)OC(F)(F)C(F)(F)C(F)(F)C(F)(F)F | Fatty acid-binding protein, brain (Homo sapiens, UniProt O15540) | ligand displacement, fluorescence |  | Kd | 20 nM
c1cncc([C@@H]2CCCN2)c1 | Neuronal acetylcholine receptor; alpha4/beta2 (Rattus norvegicus, UniProt P09483+P12390) | cell-free assay, radioligand |  | Ki | 334 nM
CCCCCc1ccccc1C/C=C\C/C=C\C/C=C\CCCC(=O)N[C@H](C)CO | CNR1 | β-arrestin recruitment, agonist |  | EC50 | 3440 nM
CCCCC1CNC2CCc3ccc(OC)cc3C12 (racemic) | Sigma non-opioid intracellular receptor 1 (SIGMAR1, Homo sapiens, UniProt Q99720) | ligand displacement, radioligand |  | Ki | 0.81 nM
CC(C)(NC(=O)c1nn(CC2CCCC2)c2ccccc12)c1cccc(C(N)=O)c1 | CNR1 | ligand displacement, radioligand | cell membranes | Ki | 130 nM
C[C@@H](O)[C@@H]1NC(=O)CNC(=O)[C@H](Cc2c[nH]cn2)NC(=O)[C@H](Cc2c[nH]c3ccccc23)NC(=O)[C@H](CC(N)=O)NC(=O)CNC(=O)C[C@@H](C(=O)N[C@@H](Cc2c[nH]c3ccccc23)C(=O)N[C@@H](Cc2ccccc2)C(=O)N[C@@H](Cc2ccccc2)C(=O)N[C@@H](CC(N)=O)C(=O)N[C@@H](Cc2ccc(O)cc2)C(=O)N[C@@H](Cc2ccc(O)cc2)C(=O)N[C@@H](Cc2c[nH]c3ccccc23)C(=O)O)NC(=O)[C@@H]2CCCN2C(=O)[C@H](CO)NC1=O | Endothelin-1 receptor (EDNRA, Homo sapiens, UniProt P25101) | ligand displacement, radioligand | cell membranes | IC50 | > 10000 nM
CC(C)[C@@H](CN1CCc2ccccc2C1)NC(=O)Cc1c[nH]c2ccccc12 | Oprm1 | ligand displacement, radioligand |  | Ki | 1240 nM
COc1cc2c(cc1OC)CN(CCc1ccc(NC(=O)c3cccc4c(=O)c5cccc(OC)c5[nH]c34)cc1)CC2 | Kappa-type opioid receptor (OPRK1, Homo sapiens, UniProt P41145) | cell-free assay |  | Ki | > 10000 nM
CC(C)(NC(=O)c1nn(CCCCC#N)c2ccccc12)c1cccc(C(N)=O)c1 | CNR1 | ligand displacement, radioligand | cell membranes | Ki | 460 nM
CC[C@H](C)[C@@H](C(=O)N1CCC[C@H]1c1nccs1)N(C)C(=O)[C@H](CC(C)C)N(C)C(=O)[C@H](Cc1ccc(OC)cc1)N(C)C(=O)/C=C(\C)OC | CNR1 | ligand displacement, radioligand |  | IC50 | 16600 nM
